The text below walks through data of ChEMBL document CHEMBL1136008, “Novel tricyclic poly(ADP-ribose) polymerase-1 inhibitors with potent anticancer chemopotentiating activity: design, synthesis, and X-ray cocrystal structure” (J Med Chem, 2002).

Test [1] has as its system A549. Kind of test: (§1) Cytotoxicity potentiation of Topotecan in human lung carcinoma A549 cells by the compound as potentiation factor at 50% growth inhibition. Format: functional. In a few lines:
(§2)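 Cells were seeded 16–24 h before treatment, then exposed continuously for 5 days to increasing concentrations of temozolomide or topotecan, with or without 0.4 μM PARP-1 inhibitor. Final DMSO was 1%. Relative cell number was measured by SRB assay. Growth IC50 values came from point-to-point analysis of growth curves. PF50 = IC50 of cytotoxic agent alone / IC50 with inhibitor. Data are mean ± SEM of three independent experiments.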

Test [2] addresses T1, Poly [ADP-ribose] polymerase 1 (Homo sapiens, UniProt P09874).
The subject of test [3] is SW-620. Put plainly: Cytotoxicity potentiation of Topotecan in human lung carcinoma SW620 cell line by the compound as potentiation factor at 50% growth inhibition. Format: functional. The settings on record: in the assay text read “human colon carcinoma” for “human lung carcinoma”. Summed up:
as §2

For test [4], the system named is A549. Kind of test: Cytotoxic potentiation of Topotecan (TP) by the compound in human lung carcinoma A549 cell line. Type of test: functional, cell-based. Summed up: as §2
In test [5] the test system is A549. Described as §1. Format: functional. Summed up: as §2
This is another data set of the same source.

Test [6] has as its system LoVo. Put plainly: Cytotoxic potentiation of Tomozolomide (TM) by the compound in human colorectal carcinoma LoVo cell line. Type of test: functional, cell-based. In a few lines:
as §2

For test [7], the system named is LoVo. Put plainly: Cytotoxic potentiation of Topotecan (TP) by the compound in human colorectal carcinoma LoVo cell line. Type of test: functional, cell-based. Summed up: as §2
For test [8], the target named is T1, Poly [ADP-ribose] polymerase 1. The source holds these as a separate data set.
The subject of test [9] is SW-620. Kind of test: Cytotoxic potentiation of Topotecan (TP) by the compound in human colon carcinoma SW620 cell line. Format: functional, cell-based. In a few lines: as §2
Test [10] concerns LoVo. Put plainly: Cytotoxic potentiation of Topotecan (TP) by the compound in (human colorectal cancer LoVo cell line. Type of test: functional, cell-based. Summed up:
as §2

Molecules are shown by their SMILES. Some results are limits rather than exact numbers.

T1 sequence (P09874 whole entry): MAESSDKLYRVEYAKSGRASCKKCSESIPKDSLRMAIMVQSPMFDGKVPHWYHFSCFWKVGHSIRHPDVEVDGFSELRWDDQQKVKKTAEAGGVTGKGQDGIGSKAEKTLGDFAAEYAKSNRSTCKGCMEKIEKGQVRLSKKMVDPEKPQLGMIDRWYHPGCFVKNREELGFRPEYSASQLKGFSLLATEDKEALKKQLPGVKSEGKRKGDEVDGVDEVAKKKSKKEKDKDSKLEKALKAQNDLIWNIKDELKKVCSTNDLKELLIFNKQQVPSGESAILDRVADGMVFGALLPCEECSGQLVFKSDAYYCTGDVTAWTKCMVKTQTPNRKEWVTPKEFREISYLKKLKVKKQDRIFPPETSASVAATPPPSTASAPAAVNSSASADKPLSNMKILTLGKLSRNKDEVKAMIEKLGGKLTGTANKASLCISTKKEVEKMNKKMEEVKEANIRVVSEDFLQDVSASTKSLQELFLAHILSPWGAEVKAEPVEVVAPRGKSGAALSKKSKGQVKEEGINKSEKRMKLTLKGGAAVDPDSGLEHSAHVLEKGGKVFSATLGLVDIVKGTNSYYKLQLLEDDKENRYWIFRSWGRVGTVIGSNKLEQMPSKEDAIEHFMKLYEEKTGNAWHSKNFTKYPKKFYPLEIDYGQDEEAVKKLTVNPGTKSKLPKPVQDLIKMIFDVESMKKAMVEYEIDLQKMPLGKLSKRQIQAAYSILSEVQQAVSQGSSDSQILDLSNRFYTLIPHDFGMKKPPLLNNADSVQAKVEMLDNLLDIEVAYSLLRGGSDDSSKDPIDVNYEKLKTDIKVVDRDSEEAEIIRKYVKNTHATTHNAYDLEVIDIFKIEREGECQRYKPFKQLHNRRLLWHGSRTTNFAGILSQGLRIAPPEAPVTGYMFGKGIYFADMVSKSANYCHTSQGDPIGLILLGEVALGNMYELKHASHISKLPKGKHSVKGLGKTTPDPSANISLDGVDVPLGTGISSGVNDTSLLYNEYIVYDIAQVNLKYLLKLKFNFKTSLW

On to `Cn1c(-c2ccccc2)c2c3c(cccc31)C(=O)NCC2`, for which the PF50 with A549 [1] is recorded as 1.7.
`COc1ccc(-c2[nH]c3cccc4c3c2CCNC4=O)cc1` gave an inhibition constant Ki in [2] of 6 nM.
Take `O=C1NCc2c(-c3ccccc3)[nH]c3cccc1c23`: the Ki in [2] is less than 5 nM.
Regarding `CN(C)Cc1cccc(-c2[nH]c3cccc4c3c2CCNC4=O)c1`, affinity in test [2] was put at a Ki of 8 nM. In addition, the PF50 in the test with A549 [1] amounted to 2.1.
For the molecule `N#Cc1[nH]c2cccc3c2c1CCNC3=O`, affinity in test [2] was put at a Ki of 11 nM.
For `O=C1NCCc2c(-c3ccccc3)[nH]c3cccc1c23`, the PF50 in the test with A549 [1] is recorded as 1.8.
`COc1[nH]c2cccc3c2c1CCNC3=O` came in with a Ki in test [2] of 10 nM.
As for `CN(C)Cc1ccc(-c2[nH]c3cccc4c3c2CCNC4=O)cc1`, the PF50 with A549 [1] is given as 2.4.
On to `O=C1NCCc2c(-c3ccc(Cn4cccc4)cc3)[nH]c3cccc1c23`, for which the values for the PF50 in the test on SW-620 [3], with A549 [5] and with A549 [1] were 1.8, 2 and 2, respectively. Further, the IC50 was 12 nM in the test with A549 [4], 76000 nM in the test on LoVo [6], 6.5 nM with LoVo [7] and 1.8 nM in the test on SW-620 [9]. This molecule returned an inhibition constant (Ki) in test [8] of 6 nM.
Consider `CN(C)Cc1cccc(-c2[nH]c3cccc4c3c2CNC4=O)c1`, for which, in test [2], the Ki was less than 5 nM.
`CN1CCc2c(-c3ccccc3)n(C)c3cccc(c23)C1=O`: the PF50 in the test on A549 [1] is 1.2.
In test [2], `O=C1NCCc2c(O)[nH]c3cccc1c23` came in with a Ki of 370 nM.
Still for that read-out and setting: in the case of `Nc1cccc(-c2[nH]c3cccc4c3c2CCNC4=O)c1` it was 7 nM.
As to `O=C1NCCc2c[nH]c3cccc1c23`, the PF50 in the test on A549 [1] was 1.1.
For `O=C1NCCc2c(C(c3ccccc3)c3ccccc3)[nH]c3cccc1c23`, in test [2], affinity was put at a Ki of 23 nM. This lies in the double-digit nanomolar range.
On the same count and under the same terms, with `O=C1NCCc2c(-c3ccc[nH]3)[nH]c3cccc1c23` the figure was 8 nM.
Turning to `CN(C)Cc1ccc(-c2[nH]c3cccc4c3c2CNC4=O)cc1`, the PF50 with A549 [1] came out at 2.2.
For `O=C1NCCc2c(-c3ccc(F)cc3)[nH]c3cccc1c23`, in the test on A549 [1], the PF50 is given as 2.3.
On to `O=C1NCCc2c(-c3cccc(C(F)(F)F)c3)[nH]c3cccc1c23`, for which the Ki in test [2] was determined as 6 nM.
In the case of `Cn1nnc2c(C(N)=O)ncn2c1=O` [TEMOZOLOMIDE], in the test with LoVo [10] (in the assay text read “Temozolomide (TM)” for “Topotecan (TP)”), the IC50 amounted to 595000 nM.
As for `CC[C@@]1(O)C(=O)OCc2c1cc1n(c2=O)Cc2cc3c(CN(C)C)c(O)ccc3nc2-1` [TOPOTECAN], the results for the IC50 in the test on A549 [4], in the test on LoVo [10] and in the test on SW-620 [9] were 24 nM, 11.6 nM and 3.2 nM, respectively.

Broadly, the Ki is the equilibrium dissociation constant of an inhibitor or competing ligand from its target. A word on the IC50: it is the concentration that gives 50% inhibition.
